In ChEMBL document CHEMBL2203099, “Identification of a crucial amino acid in the helix position 6.51 of human tachykinin neurokinin 1 and 3 receptors contributing to the insurmountable mode of antagonism by dual NK₁/NK₃ antagonists” (J Med Chem, 2012):
The source made the active and inactive calls. The rule behind the calls is not given here.

Legend:
[1] = target: T1, Neuromedin-K receptor (Homo sapiens) (UniProt P29371); assay: Noncompetitive inhibition at wild type human NK3 expressed in HEK293 cells assessed as decrease in [MePhe7]NKB-induced [3H]IP accumulation after 20 mins; type: cell-based
T1 sequence (whole entry): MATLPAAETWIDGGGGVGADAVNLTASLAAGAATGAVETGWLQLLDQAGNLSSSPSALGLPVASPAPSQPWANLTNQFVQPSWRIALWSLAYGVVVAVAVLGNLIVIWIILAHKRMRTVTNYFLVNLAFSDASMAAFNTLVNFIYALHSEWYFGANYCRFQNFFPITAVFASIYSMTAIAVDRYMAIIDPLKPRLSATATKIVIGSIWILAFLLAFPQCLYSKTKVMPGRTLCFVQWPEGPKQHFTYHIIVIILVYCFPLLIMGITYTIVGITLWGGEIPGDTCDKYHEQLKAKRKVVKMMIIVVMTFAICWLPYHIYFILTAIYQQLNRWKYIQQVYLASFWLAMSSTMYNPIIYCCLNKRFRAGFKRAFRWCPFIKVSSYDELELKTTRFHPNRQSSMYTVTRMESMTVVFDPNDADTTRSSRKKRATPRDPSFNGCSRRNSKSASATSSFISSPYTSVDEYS
In short: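 HEK293 cells transiently expressing human NK3 WT or mutant, labeled with myo-[³H]inositol in LiCl buffer. Antagonist preincubated 20 min at 37 °C, then [MePhe⁷]NKB (0.01 nM–1 μM) added for 45 min at 37 °C. [³H]IP read by SPA beads. Schild analysis of EC50 shift and Emax depression across increasing antagonist concentrations gives pA2, slope and mode of antagonism.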

Substance-P receptor [2] = target: T2, Substance-P receptor (Homo sapiens, UniProt P25103); assay: Binding affinity at human NK1 receptor
Neuromedin-K receptor [3] = target: T3, Neuromedin-K receptor (Homo sapiens, UniProt P29371); assay: Displacement of [3H]osanetant from wild type human NK3 receptor expressed in HEK293 cells; type: cell-based
T3 sequence (P29371 whole entry): T1 sequence (whole entry)

Neuromedin-K receptor [4] = target: Neuromedin-K receptor (Homo sapiens, UniProt P29371, Y315F); assay: Displacement of radioligand [3H]osanetant at human NK3 Y315F6.51 mutant expressed in HEK293 cells; type: cell-based
Substance-P receptor [5] = target: T2, Substance-P receptor; assay: Noncompetitive inhibition of wild type human NK1 receptor expressed in HEK293 cells assessed as decrease in SP1-induced [3H]IP accumulation after 20 mins; type: cell-based
Neuromedin-K receptor [6] = target: T3, Neuromedin-K receptor; assay: Binding affinity to wild type human NK3 receptor
HEK293 = assay: Selectivity ratio of Ki for wild type human NK3 receptor expressed in HEK293 cells to Ki for human NK3 Y315F6.51 mutant expressed in HEK293 cells; type: cell-based

T2 sequence (P25103 whole entry): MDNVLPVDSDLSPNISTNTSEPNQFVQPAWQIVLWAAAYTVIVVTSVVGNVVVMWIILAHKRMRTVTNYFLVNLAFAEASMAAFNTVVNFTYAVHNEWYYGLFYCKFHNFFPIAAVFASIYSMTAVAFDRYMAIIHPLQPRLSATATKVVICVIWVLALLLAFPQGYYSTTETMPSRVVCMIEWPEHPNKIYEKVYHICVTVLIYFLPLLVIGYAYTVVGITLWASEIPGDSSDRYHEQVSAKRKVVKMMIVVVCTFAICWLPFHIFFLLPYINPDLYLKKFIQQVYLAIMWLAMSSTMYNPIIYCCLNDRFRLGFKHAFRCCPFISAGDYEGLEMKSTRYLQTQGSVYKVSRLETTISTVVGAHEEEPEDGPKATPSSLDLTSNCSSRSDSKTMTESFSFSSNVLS
Sequence of Neuromedin-K receptor (Homo sapiens, UniProt P29371, Y315F) (P29371 whole entry Y315F): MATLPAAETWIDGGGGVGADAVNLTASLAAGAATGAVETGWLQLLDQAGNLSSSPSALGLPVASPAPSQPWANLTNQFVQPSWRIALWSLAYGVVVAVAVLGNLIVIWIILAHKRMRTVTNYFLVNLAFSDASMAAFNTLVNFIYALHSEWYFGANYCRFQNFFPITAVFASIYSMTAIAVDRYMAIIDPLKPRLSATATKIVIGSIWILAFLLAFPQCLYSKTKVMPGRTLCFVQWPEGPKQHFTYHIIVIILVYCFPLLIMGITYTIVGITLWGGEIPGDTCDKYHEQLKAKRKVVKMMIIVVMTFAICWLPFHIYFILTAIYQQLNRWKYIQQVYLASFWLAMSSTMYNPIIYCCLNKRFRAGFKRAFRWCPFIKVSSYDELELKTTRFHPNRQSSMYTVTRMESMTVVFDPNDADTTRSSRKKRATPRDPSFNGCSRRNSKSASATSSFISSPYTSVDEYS

`Cc1cc(F)ccc1-c1cc(N2CC[C@H](O)[C@H]2CO)ncc1N(C)C(=O)C(C)(C)c1cc(C(F)(F)F)cc(C(F)(F)F)c1` was tested, and the inhibition [1] was “Active”, the Ki (Substance-P receptor [2]) was 0.7 nM and the Ki (Neuromedin-K receptor [3]) was 2.9 nM. The Ki (Neuromedin-K receptor [4]) was 0.7 nM, the inhibition (Substance-P receptor [5]) was “Active” and the Ki (Neuromedin-K receptor [6]) was 2.9 nM. The Ratio Ki (HEK293) was 4.1.
